Measurements as given in ChEMBL document CHEMBL4390663, “Cationic biaryl 1,2,3-triazolyl peptidomimetic amphiphiles: synthesis, antibacterial evaluation and preliminary mechanism of action studies” (Eur J Med Chem, 2019).
In brackets after ≈: the same amount, converted by molar mass.

Columns and labels:
[1] = system: Staphylococcus aureus; assay: Antibacterial activity against methicillin-resistant Staphylococcus aureus NCTC 10442 incubated for 24 hrs by CLSI method; type: functional; conditions: NCTC 10442, 24 h
Summary of the method: (§1)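 Broth microdilution per CLSI aerobic guidance in Mueller Hinton broth, ambient air, 35 °C for 24 h. DMSO stocks were diluted in water, then serially diluted with double-strength broth inoculum added, for final 0.25–128 μg/mL. […] MIC was read visually as the lowest concentration inhibiting growth; the modal value of triplicates was recorded.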

[2] = system: Klebsiella pneumoniae; assay: Antibacterial activity against Klebsiella pneumoniae 700603 incubated for 18 hrs by CLSI method; type: functional
Summary of the method: (§2)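 Screen run by CO-ADD: mid-log cultures in cation-adjusted MHB, 5 × 10^5 CFU/mL, compounds at up to 32 μg/mL in 1:2 serial dilutions (8 steps), final DMSO ≤0.5%, duplicate. 37 °C for 18 h without shaking; OD600 read against media-only and untreated-bacteria references. MIC = lowest concentration giving ≥80% inhibition; colistin standard.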

[3] = system: Staphylococcus aureus; assay: Induction of plasma membrane permeabilization in Staphylococcus aureus ATCC 29213 at 32 ug/ml measured for 30 mins by propidium iodide staining based fluorescence assay relative to control; type: functional
Summary of the method: (§3)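 Mid-log cells (1.5 McFarland) with 4 µM propidium iodide, dark, room temperature: S. aureus in PBS 30 min; E. coli in 5 mM HEPES/20 mM glucose pH 7.2 for 60 min, then 100 mM KCl and 0.5 mM EDTA. Fluorescence (ex 544/em 615 nm) read ~8 min baseline, then ~30 min after compound at 32 µg/mL final.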

[4] = system: Enterococcus faecalis; assay: Antibacterial activity against Enterococcus faecalis ATCC 29212 incubated for 24 hrs by CLSI method; type: functional; conditions: ATCC 29212, 24 h
[5] = Cytotoxicity against human HEK293 cells assessed as reduction in cell growth incubated for 20 hrs by resazurin dye-based fluorometric assay
Summary of the method: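 HEK293 cells, 5000 per well in DMEM + 10% FBS, exposed to compounds (top 32 μg/mL, 1:2 serial dilution ×8, ≤0.5% DMSO, duplicate) for 20 h at 37 °C, 5% CO2. Resazurin added (2.3 μg/mL final), 3 h further; fluorescence ex 560/em 590 nm. CC50 from sigmoidal dose-response fit against log concentration; tamoxifen standard.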

[6] = system: Staphylococcus aureus; assay: Antimicrobial activity against Staphylococcus aureus ATCC 29213 incubated for 24 hrs by CLSI method; type: functional; conditions: ATCC 29213, 24 h; summary of the method: as §1
[7] = system: Staphylococcus aureus; assay: Antimicrobial activity against Staphylococcus aureus ATCC 43300 incubated for 18 hrs by CLSI method; type: functional; conditions: ATCC 43300, 18 h
[8] = system: Clostridioides difficile; assay: Antibacterial activity against Clostridium difficile NSW132 RT027 incubated for 48 hrs by CLSI method; type: functional; conditions: NSW132 RT027, 48 h
Summary of the method: (§4)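 Broth microdilution per CLSI anaerobe method in pre-reduced (2-4 h) Brucella broth with haemin and vitamin K, 35 °C anaerobically for 48 h. Compounds from 5 mg/mL DMSO stocks, twofold dilutions in water mixed with double-strength broth; final 0.25–128 μg/mL. […] Triplicate; modal MIC read visually as lowest concentration inhibiting growth.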

[9] = Haemolytic activity in sheep erythrocytes at 5 ug/ml incubated for 2 hrs under shaking condition relative to control; type: ADME, cell-based, Ovis aries, Erythrocyte; conditions: read-out: Activity
Summary of the method: (§5)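 Compounds in PBS mixed with washed sheep erythrocytes (2% final) at 5 or 50 μg/mL, rocked 2 h at 37 °C, centrifuged; supernatant absorbance at 540 nm. PBS-only value subtracted, then expressed relative to water lysis (100%). Triplicate, means reported.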

[10] = system: Escherichia coli; assay: Antibacterial activity against Escherichia coli ATCC 25922 incubated for 18 hrs by CLSI method; type: functional; summary of the method: as §2
[11] = system: Acinetobacter baumannii; assay: Antimicrobial activity against Acinetobacter baumannii ATCC 19606 incubated for 18 hrs by CLSI method; type: functional; summary of the method: as §2
[12] = system: Clostridioides difficile; assay: Antibacterial activity against Clostridium difficile ATCC 700057 incubated for 48 hrs by CLSI method; type: functional; conditions: ATCC 700057, 48 h; summary of the method: as §4
[13] = system: Escherichia coli; assay: Induction of cytoplasmic membrane depolarization in Escherichia coli NCTC 10418 at 64 ug/ml incubated for 30 mins by diSC35 staining based fluorescence assay relative to control; type: functional
Summary of the method: (§6)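 Mid-log cells (1.5 McFarland) loaded with 4 µM diSC3(5) in the dark at room temperature: S. aureus in PBS 30 min; E. coli in 5 mM HEPES/20 mM glucose pH 7.2 for 60 min, then 100 mM KCl and 0.5 mM EDTA. Baseline fluorescence (ex 620/em 670 nm) ~8 min, then compound added (final 32 µg/mL S. aureus, 64 µg/mL E. coli), tracked ~30 min.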

[14] = system: Escherichia coli; assay: Induction of plasma membrane permeabilization in Escherichia coli NCTC 10418 at 32 ug/ml measured for 30 mins by propidium iodide staining based fluorescence assay relative to control; type: functional; summary of the method: as §3
[15] = system: Staphylococcus aureus; assay: Induction of cytoplasmic membrane depolarization in Staphylococcus aureus ATCC 29213 at 32 ug/ml incubated for 30 mins by diSC35 staining based fluorescence assay relative to control; type: functional; summary of the method: as §6
[16] = system: Streptococcus pneumoniae; assay: Antibacterial activity against Streptococcus pneumoniae ATCC 49619 incubated for 24 hrs by CLSI method; type: functional; conditions: ATCC 49619, 24 h
Summary of the method: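 CLSI broth microdilution in MHB with 2.5% lysed horse blood, 5% CO2, 35 °C, 24 h. Compounds from 5 mg/mL DMSO stocks diluted in water plus double-strength broth; final 0.25–128 μg/mL. […] Triplicate; modal MIC read visually as lowest growth-inhibiting concentration.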

[17] = Haemolytic activity in sheep erythrocytes at 50 ug/ml incubated for 2 hrs under shaking condition relative to control; type: ADME, cell-based, Ovis aries, Erythrocyte; conditions: read-out: Activity; summary of the method: as §5
[18] = system: Pseudomonas aeruginosa; assay: Antimicrobial activity against Pseudomonas aeruginosa ATCC 27853 incubated for 18 hrs by CLSI method; type: functional; summary of the method: as §2
[19] = system: Staphylococcus aureus; assay: Bactericidal activity against exponential phase of Staphylococcus aureus ATCC 29213 assessed as reduction in bacterial count at 4 ug/ml measured at 2 hrs by time-kill kinetics assay; type: functional, organism-based
[20] = system: Escherichia coli; assay: Induction of plasma membrane permeabilization in Escherichia coli NCTC 10418 at 64 ug/ml measured for 30 mins by propidium iodide staining based fluorescence assay relative to control; type: functional, organism-based
[21] = system: Enterococcus faecalis; assay: Antimicrobial activity against vancomycin-resistant Enterococcus faecalis clinical isolate incubated for 18 hrs by CLSI method; type: functional
[22] = system: Staphylococcus aureus; assay: Antimicrobial activity against glycopeptide intermediate susceptible/methicillin-resistant Staphylococcus aureus NRS1 incubated for 18 hrs by CLSI method; type: functional; conditions: NRS1, 18 h
[23] = system: Staphylococcus aureus; assay: Antimicrobial activity against glycopeptide intermediate susceptible Staphylococcus aureus NRS17 incubated for 18 hrs by CLSI method; type: functional; conditions: NRS17, 18 h
[24] = system: Streptococcus pneumoniae; assay: Antibacterial activity against MDR Streptococcus pneumoniae ATCC 700677 incubated for 18 hrs by CLSI method; type: functional; conditions: ATCC 700677, 18 h
[25] = system: Staphylococcus aureus; assay: Antimicrobial activity against vancomycin resistant Staphylococcus aureus NARSA VRS10 incubated for 18 hrs by CLSI method; type: functional; conditions: NARSA VRS10, 18 h
[26] = system: Staphylococcus aureus; assay: Antimicrobial activity against methicillin-resistant Staphylococcus aureus ATCC 43300 incubated for 18 hrs by CLSI method; type: functional; conditions: ATCC 43300, 18 h
[27] = system: Staphylococcus aureus; assay: Antimicrobial activity against methicillin-resistant Staphylococcus aureus clinical isolate incubated for 18 hrs by CLSI method; type: functional
[28] = system: Staphylococcus aureus; assay: Antimicrobial activity against methicillin-resistant Staphylococcus aureus clinical isolate with reduced daptomycin susceptibility incubated for 18 hrs by CLSI method; type: functional
[29] = Klebsiella pneumoniae, 700603, 18 h
[30] = ATCC 19606 = CIP 70.34 = JCM 6841, 18 h

Molecule | MIC [1] [µg/mL] | MIC [2, 29] [µg/mL] | MIC [4] [µg/mL] | CC50 at 20 h [5] [µg/mL] | MIC [6] [µg/mL] | MIC [7] [µg/mL] | MIC [8] [µg/mL] | MIC ([10]; ATCC 25922, 18 h) [µg/mL] | MIC [11, 30] [µg/mL] | MIC [12] [µg/mL] | Activity [13] | MIC [16] [µg/mL] | MIC [21] [µg/mL] | MIC [22] [µg/mL] | MIC [23] [µg/mL] | MIC [24] [µg/mL] | MIC [25] [µg/mL] | MIC [26] [µg/mL] | MIC [27] [µg/mL] | MIC [28] [µg/mL] | other results
CC(C)CCOc1ccccc1-c1ccccc1OCc1cn(C[C@@H](CCCCN)NC(=O)[C@@H](CCCNC(=N)N)n2cc(CC3CCCCC3)nn2)nn1.Cl.Cl | 4 | 16 | 4 | > 32 | 4 | 2 | 4 | 4 | 8 | 4 | 460 - 900% | 4 | – | – | – | – | – | – | – | – | Activity [3]: 600%; hemolysis at 2 h, 5 ug/ml [9]: 1.5%; Activity [14]: 25 - 40%; Activity [15]: 120 - 180%; hemolysis at 2 h, 50 ug/ml [17]: 42.4%; MIC ([18]; ATCC 27853, 18 h): 16 µg/mL
COLISTIN | – | – | – | – | – | – | – | – | – | – | 400% | – | – | – | – | – | – | – | – | – | MIC [2]: 0.25 µg/mL; Activity [19]: < 1000 CFU/mL; MIC [10]: 0.125 µg/mL; Activity [20]: 75%; MIC ([11]; ATCC 19606 = CIP 70.34 = JCM 6841): 0.25 µg/mL; MIC [18]: 0.25 µg/mL
CN[C@H](CC(C)C)C(=O)N[C@H]1C(=O)N[C@@H](CC(N)=O)C(=O)N[C@H]2C(=O)N[C@H]3C(=O)N[C@H](C(=O)N[C@H](C(=O)O)c4cc(O)cc(O)c4-c4cc3ccc4O)[C@H](O)c3ccc(c(Cl)c3)Oc3cc2cc(c3O[C@@H]2O[C@H](CO)[C@@H](O)[C@H](O)[C@H]2O[C@H]2C[C@](C)(N)[C@H](O)[C@H](C)O2)Oc2ccc(cc2Cl)[C@H]1O [VANCOMYCIN] | – | – | – | – | – | – | 0.5 (≈ 0.345 µM) | – | – | 0.5 (≈ 0.345 µM) | – | 1 (≈ 0.69 µM) | > 32 | 8 (≈ 5.52 µM) | 8 (≈ 5.52 µM) | 1 to 2 (≈ 0.69 to 1.38 µM) | – | – | – | – | –
CC(C)CCOc1ccc2ccccc2c1-c1c(OCc2cn(C[C@@H](CCCCN)NC(=O)Cc3ccc4c(c3)OCO4)nn2)ccc2ccccc12.Cl | 8 | – | 8 | – | 8 | – | 32 | – | – | 32 | – | 16 | 4 | 8 to 16 | 16 | 8 to 16 | 8 to 16 | 8 | > 32 | 8 | –
CC(C)CCOc1ccc2ccccc2c1-c1c(OCc2cn(C[C@@H](CCCCN)NC(=O)CCc3ccccc3)nn2)ccc2ccccc12.Cl | 8 | > 32 | 8 | 3.5 | 4 | 4 | 32 | > 32 | > 32 | 32 | – | 16 | 4 | 8 to 16 | 8 | 8 | 8 | 2 to 4 | 16 | 8 | MIC ([18]; ATCC 27853, 18 h): > 32 µg/mL
CCCCCCCCCC(=O)N[C@@H](Cc1c[nH]c2ccccc12)C(=O)N[C@H](CC(N)=O)C(=O)N[C@@H](CC(=O)O)C(=O)N[C@@H]1C(=O)NCC(=O)N[C@@H](CCCN)C(=O)N[C@@H](CC(=O)O)C(=O)N[C@H](C)C(=O)N[C@@H](CC(=O)O)C(=O)NCC(=O)N[C@H](CO)C(=O)N[C@@H]([C@H](C)CC(=O)O)C(=O)N[C@@H](CC(=O)c2ccccc2N)C(=O)O[C@@H]1C | – | – | – | – | – | – | – | – | – | – | – | – | 8 (≈ 4.94 µM) | 8 (≈ 4.94 µM) | 8 (≈ 4.94 µM) | 1 to 2 (≈ 0.617 to 1.23 µM) | 2 (≈ 1.23 µM) | 0.5 to 1 (≈ 0.309 to 0.617 µM) | 2 (≈ 1.23 µM) | 4 (≈ 2.47 µM) | –
CC(C)CCOc1ccc2ccccc2c1-c1c(OCc2cn(C[C@@H](CCCCN)NC(=O)[C@@H](CCCNC(=N)N)NC(=O)Cc3ccc4c(c3)OCO4)nn2)ccc2ccccc12.Cl.Cl | 4 | – | 4 | – | 4 | – | 32 | – | – | 8 | – | 4 | 2 | 2 to 4 | 4 | 2 | 4 | 2 | 4 | 4 | –
CC(C)CCOc1ccccc1-c1ccccc1OCc1cn(C[C@@H](CCCCN)NC(=O)CCc2ccccc2)nn1.Cl | 4 | 32 | 8 | 4.8 | 8 | 16 | 16 | 32 | > 32 | 8 | 460 - 900% | 8 | – | – | – | – | – | – | – | – | Activity [3]: 600%; hemolysis at 2 h, 5 ug/ml [9]: 0.2%; Activity [14]: 75%; Activity [15]: 120 - 180%; hemolysis at 2 h, 50 ug/ml [17]: 101%; MIC ([18]; ATCC 27853, 18 h): 32 µg/mL
